Data from ChEMBL document CHEMBL1157229, “Phaeofurans and sorbicillin analogues from a fungicolous Phaeoacremonium species (NRRL 32148)” (2006).
The source made the active and inactive calls. The calls are words filed in the database; no cut-off is given here.

Experiments:
Aspergillus flavus = test: Antifungal activity against Aspergillus flavus NRRL 6541 at 200 ug/disk after 48 hrs by standard disk diffusion assay; type: functional; details: for zone of inhibition at 200 µg/disc: NRRL 6541, 48 h, read-out: IZ
Outline: (§1)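 Compounds applied at 200 µg per disk. Read-out was the zone diameter (mm) around the disk at 48 h. Zones were scored as clear, partial clearing, or reduced sporulation of the fungus.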

Fusarium verticillioides = test: Antifungal activity against Fusarium verticillioides NRRL 25457 at 200 ug/disk after 48 hrs by standard disk diffusion assay; type: functional, organism-based; outline: as §1
Candida albicans = test: Antifungal activity against Candida albicans ATCC 14053 at 200 ug/disk after 48 hrs by standard disk diffusion assay; type: functional, organism-based
Staphylococcus aureus = test: […] activity against Staphylococcus aureus ATCC 29213 at 200 ug/disk after 48 hrs by standard disk diffusion assay; type: functional, organism-based
Escherichia coli = test: […] activity against Escherichia coli ATCC 25922 at 200 ug/disk after 48 hrs by standard disk diffusion assay; type: functional, organism-based

Work on `C/C=C/C=C/C(=O)c1cc(C=O)c(OC)cc1O` yielded a zone of inhibition at 200 µg/disc (Aspergillus flavus) of 40 mm.
`O[C@@H]1c2cocc2[C@@H](O)[C@H]2O[C@H]21` was tested, and the Activity (Fusarium verticillioides) was “inactive”, the Activity (Aspergillus flavus) was “inactive” and the Activity (Candida albicans) was “inactive”. The Activity (Staphylococcus aureus) was “inactive” and the Activity (Escherichia coli) was “inactive”.
With `C/C=C/C=C/C(=O)c1cc(C)c(OC)cc1O` the Activity (Aspergillus flavus) was “inactive”.
Work on `C/C=C/CCC(=O)c1cc(CO)c(OC)cc1O` yielded a zone of inhibition at 200 µg/disc (Aspergillus flavus) of 18 mm.
In the case of `CCCC(O)[C@H]1OCC2=C1[C@@H](O)[C@H]1O[C@H]1[C@@H]2O` (stereo partly drawn), the Activity (Fusarium verticillioides) is reported as “inactive”, the Activity (Aspergillus flavus) is reported as “inactive” and the Activity (Candida albicans) is reported as “inactive”. For the same molecule, the Activity (Staphylococcus aureus) was “inactive” and the Activity (Escherichia coli) was “inactive”.
